Active and inactive are the calls of the source.
Tests used:
Assay type in all cases: functional, cell-based
Hippocampal neurone [1] = test: Anti-neuronal activity against hippocampal neuron in Wistar rat assessed as H89 blocked CREB phosphorylation at Serine 133 by western blot analysis
Hippocampal neurone [2] = test: Anti-neuronal activity against hippocampal neuron in Wistar rat assessed as blocked H3K27Me3 demethylation at promoters IV by qPCR assay analysis
Procedure, shortened: (§1)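 E18 Wistar rat hippocampal neurons were cultured 15 DIV and stimulated with 20 µM NMDA for 5 min, then the medium was replaced. Cells were crosslinked with 1% formaldehyde for 10 min at 37 °C and chromatin sonicated to 400–700 bp. 100 µg protein per overnight immunoprecipitation at 4 °C, with rabbit IgG as negative control. Promoter DNA was quantified by qPCR against unstimulated controls; n = independent cultures.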

Hippocampal neurone [3] = test: Anti-neuronal activity against hippocampal neuron in Wistar rat assessed as H3K27Ac promoters I by qPCR assay analysis; procedure, shortened: as §1
Hippocampal neurone [4] = test: Anti-neuronal activity against hippocampal neuron in Wistar rat assessed as blocked H3K27Me3 demethylation at promoters VI by qPCR assay analysis; procedure, shortened: as §1
Hippocampal neurone [5] = test: Anti-neuronal activity against hippocampal neuron in Wistar rat assessed as blocked transcriptional activation of promoters II by qPCR assay analysis
Procedure, shortened: (§2)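 Rat hippocampal cultures (15 DIV) were pretreated for 1 h with 10 µM SB203580 (p38 inhibitor), then given 20 µM NMDA for 5 min. Bdnf transcripts were measured by RT-qPCR 30 min after NMDA, using 0.5 µM primers and Gapdh, GusB and Pgk1 as reference genes. Samples were compared with non-stimulated controls; n = independent cultures.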

Hippocampal neurone [6] = test: Anti-neuronal activity against hippocampal neuron in Wistar rat assessed as active CREB was found at the BDNF promoters by qPCR assay analysis; procedure, shortened: as §1
Hippocampal neurone [7] = test: Anti-neuronal activity against hippocampal neuron in Wistar rat assessed as H3K27Ac promoters VI by qPCR assay analysis; procedure, shortened: as §1
Hippocampal neurone [8] = test: Anti-neuronal activity against hippocampal neuron in Wistar rat assessed as impaired recruitment of JMJD3 by qPCR assay analysis; procedure, shortened: as §1
Hippocampal neurone [9] = test: Anti-neuronal activity against hippocampal neuron in Wistar rat assessed as higher levels of H3K27Me3 at promoter II by qPCR assay analysis; procedure, shortened: as §1
Hippocampal neurone [10] = test: Anti-neuronal activity against hippocampal neuron in Wistar rat assessed as blocked transcriptional activation of promoters VI by qPCR assay analysis; procedure, shortened: as §2
Hippocampal neurone [11] = test: Anti-neuronal activity against hippocampal neuron in Wistar rat assessed as blocked recruitment of CBP by qPCR assay analysis; procedure, shortened: as §1

Measured: Activity

O=S(=O)(NCCNC/C=C/c1ccc(Br)cc1)c1cccc2cnccc12
active: Hippocampal neurone [1]

O=C(Nc1ccc(Cl)cc1)c1cc2ccccc2cc1O
active: Hippocampal neurone [2] | Hippocampal neurone [3] | Hippocampal neurone [4] | Hippocampal neurone [5] | Hippocampal neurone [6] | Hippocampal neurone [7] | Hippocampal neurone [8] | Hippocampal neurone [9] | Hippocampal neurone [10] | Hippocampal neurone [11]

From ChEMBL document CHEMBL5712889, “Neuronal activity controls Bdnf expression via Polycomb de-repression and CREB/CBP/JMJD3 activation in mature neurons” (Nat Commun, 2016)
